Experimental data: ChEMBL document CHEMBL5321226, “Structure-directed identification of pyridine-2-methylamine derivatives as MmpL3 inhibitors for use as antitubercular agents” (Eur J Med Chem, 2023)
≈ marks a conversion by molar mass, not a printed value.

How the values were obtained:
Type in all cases: functional
Settings in all cases: time 7-14 day
[1] = test system: Mycobacterium tuberculosis; assay: Antimycobacterial activity against N-cycloheptyl-4,6-dimethyl-1H-indole-2-carboxamide-resistant Mycobacterium tuberculosis IAR2 harboring MmpL3 S288T mutant assessed as bacterial growth inhibition incubated for 7 to 14 days by MABA assay
[2] = test system: Mycobacterium tuberculosis; assay: Antimycobacterial activity against multidrug resistant Mycobacterium tuberculosis V2475 assessed as bacterial growth inhibition incubated for 7 to 14 days by MABA assay
Outline: (§1)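 Clinical M. tuberculosis isolates were tested in a microplate Alamar Blue assay (MABA), with isoniazid, rifampin, levofloxacin, ofloxacin and kanamycin as positive controls. The MIC is the lowest concentration giving at least a 90% reduction of the bacterial growth signal, averaged over three individual measurements.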

[3] = test system: Mycobacterium tuberculosis; assay: Antimycobacterial activity against multidrug resistant Mycobacterium tuberculosis KZN494 assessed as bacterial growth inhibition incubated for 7 to 14 days by MABA assay; outline: as §1
[4] = test system: Mycobacterium tuberculosis; assay: Antimycobacterial activity against extensively drug resistant Mycobacterium tuberculosis R506 assessed as bacterial growth inhibition incubated for 7 to 14 days by MABA assay; outline: as §1
[5] = test system: Mycobacterium tuberculosis; assay: Antimycobacterial activity against extensively drug resistant Mycobacterium tuberculosis TF274 assessed as bacterial growth inhibition incubated for 7 to 14 days by MABA assay; outline: as §1

Structure (SMILES) | MIC90 [1] [µg/mL] | MIC90 [2] [µg/mL] | MIC90 [3] [µg/mL] | MIC90 [4] [µg/mL] | MIC90 [5] [µg/mL]
Cc1cc(C)c2cc(C(=O)NC3CCCCCC3)[nH]c2c1 | 0.013 (≈ 0.0457 µM) |  |  |  | 
c1ccc(-c2ccc(-c3ccnc(CN4CCC5(CCCC5)CC4)c3)cc2)cc1 | 1 (≈ 2.61 µM) | 0.063 (≈ 0.165 µM) | 0.016 (≈ 0.0418 µM) | 0.031 (≈ 0.081 µM) | 0.004 (≈ 0.0105 µM)
NNC(=O)c1ccncc1 [ISONIAZID] | 0.04 (≈ 0.292 µM) | 16 (≈ 117 µM) | 16 (≈ 117 µM) | 8 (≈ 58.3 µM) | 8 (≈ 58.3 µM)
NC[C@H]1O[C@H](O[C@H]2[C@H](O)[C@@H](O[C@H]3O[C@H](CO)[C@@H](O)[C@H](N)[C@H]3O)[C@H](N)C[C@@H]2N)[C@H](O)[C@@H](O)[C@@H]1O [KANAMYCIN] |  | 2 (≈ 4.13 µM) | 2 (≈ 4.13 µM) | > 128 | > 128
C[C@H]1COc2c(N3CCN(C)CC3)c(F)cc3c(=O)c(C(=O)O)cn1c23 [LEVOFLOXACIN ANHYDROUS] |  |  |  | 2 (≈ 5.53 µM) | 1 (≈ 2.77 µM)
CC1COc2c(N3CCN(C)CC3)c(F)cc3c(=O)c(C(=O)O)cn1c23 (stereo not given) [OFLOXACIN] |  | 0.5 (≈ 1.38 µM) | 0.5 (≈ 1.38 µM) | 4 (≈ 11.1 µM) | 8 (≈ 22.1 µM)
CO[C@H]1/C=C/O[C@@]2(C)Oc3c(C)c(O)c4c(O)c(c(/C=N/N5CCN(C)CC5)c(O)c4c3C2=O)NC(=O)/C(C)=C\C=C\[C@H](C)[C@H](O)[C@@H](C)[C@@H](O)[C@@H](C)[C@H](OC(C)=O)[C@@H]1C [RIFAMPIN] |  | 4 (≈ 4.86 µM) | 128 (≈ 156 µM) | > 128 | > 128
